Measured values of several laboratories.
Compare with care: the assays were run in different laboratories. pEC50, pIC50, pKd, pKi: −log10 of the molar value.
CHRM1: Muscarinic acetylcholine receptor M1 (CHRM1, Homo sapiens, UniProt P11229)
4,4'-diapophytoene synthase: 4,4'-diapophytoene synthase (Staphylococcus aureus, UniProt A9JQL9)
CYP3A4: Cytochrome P450 3A4 (CYP3A4, Homo sapiens, UniProt P08684)

| SMILES | target | test | system | conditions | measurement | result |
| --- | --- | --- | --- | --- | --- | --- |
| Cc1cc(N2CCNCC2)nc2ccccc12 | CHRM1 | ligand displacement, radioligand |  | cell membranes | pKi | < 4.50 |
| COc1cc(C(=O)N2CC[C@@H](O)[C@@H](N)C2)cc2nc(-c3cc4ccccc4n3CC3CC3)n(C)c12 | CHRM1 | calcium signal, agonist |  |  | pEC50 | 5.30 |
| N[C@@H](C[C@]1(C(=O)O)C[C@H]2OC[C@@H](O)[C@@H](O)[C@H]2O1)C(=O)O | Glutamate receptor ionotropic, kainate 3 (Rattus norvegicus, UniProt P42264, T520A) | ligand displacement, radioligand |  |  | pKi | 5.85 |
| CC(C)C[C@H](NC(=O)[C@H](Cc1ccccc1)NC(=O)c1cnccn1)B(O)O | Chymase (CMA1, Homo sapiens, UniProt P23946) | enzyme activity, inhibitor |  |  | pIC50 | 5.33 |
| N#CC(CCN1CCC(N)CC1)(c1ccccc1)c1ccccc1 | Potassium voltage-gated channel subfamily A member 3 (Kcna3, Mus musculus, UniProt P16390) | ion current, inhibitor, patch clamp |  |  | pIC50 | < 4.00 |
| CC[C@H](C)[C@H](NC(=O)[C@H](CCCNC(=N)N)NC(=O)[C@H](CCCCN)NC(=O)[C@@H]1CCCN1C(=O)[C@@H](N)CC(C)C)C(=O)N[C@@H](C)C(=O)O | N-terminal Xaa-Pro-Lys N-methyltransferase 1 (Homo sapiens, UniProt Q9BV86) | binding, ITC |  | pH 7.5 | pKd | 4.32 |
| O=P(O)(O)C(CCCc1cccc(Oc2ccccc2)c1)S(=O)(=O)O (stereo not shown) | 4,4'-diapophytoene synthase | enzyme activity, inhibitor |  |  | pKi | 7.70 |
| NCCCCCCNC(=O)c1ccc(NC(=O)c2ccc(CN(C(=O)c3ccc4c(c3)OCC(=O)N4)C3CC3)cc2)cc1 | Histone-lysine N-methyltransferase NSD2 (NSD2, Homo sapiens, UniProt O96028) | protein level, degrader |  |  | DC50 | 0.35 µM |
| N#Cc1c(N)nc(SCC(N)=O)c(C#N)c1-c1ccc(OCC2CC2)cc1 | Adenosine receptor A2b (ADORA2B, Homo sapiens, UniProt P29275) | ligand displacement in cells, radioligand |  |  | pIC50 | 6.11 |
| N#C[C@H](C[C@@H]1CCCNC1=O)NC(=O)[C@H](CC1CC1)NC(=O)c1cc2cccc(Cl)c2[nH]1 | CYP3A4 | enzyme activity, inhibitor | human, liver microsomes | midazolam probe | pIC50 | 4.16 |
| CCc1cc(/C(C)=N/OCc2ccc(C3CCCCC3)c(C(F)(F)F)c2)ccc1CN1CC(C(=O)O)C1 | CYP3A4 | enzyme activity, inhibitor | human, liver microsomes | 20 min, midazolam probe | pIC50 | < 5.96 |
| CC(C)[C@H](N)C(=O)N1CCC[C@H]1B(O)O | Lysosomal Pro-X carboxypeptidase (PRCP, Homo sapiens, UniProt P42785) | enzyme activity, inhibitor |  |  | pIC50 | 4.30 |
| CC(C)=CCC/C(C)=C/CC/C(C)=C/CSc1ccccc1C(=O)O | 4,4'-diapophytoene synthase | enzyme activity, inhibitor |  |  | pKi | 6.96 |
| COc1cc([C@@H]2c3cc4c(cc3[C@@H](O[C@@H]3O[C@@H]5CO[C@@H](C)O[C@H]5[C@H](O)[C@H]3O)[C@H]3COC(=O)[C@H]23)OCO4)cc(OC)c1O | Organic cation/carnitine transporter 2 (SLC22A5, Homo sapiens, UniProt O76082) | transporter uptake, inhibitor, radiometric |  |  | pIC50 | 4.26 |
| O=C(O)c1ccccc1-c1c2cc(Br)c(=O)cc-2oc2[c]([Hg+])c(O)c(Br)cc12 | Papain (Carica papaya, UniProt P00784) | binding, ITC |  |  | pKd | ~1.41 |
| CC(C)[C@@H]1NC(=O)[C@H](CO)NC(=O)[C@H](CO)NC(=O)[C@H](CO)N(C)C(=O)[C@H](CC(=O)O)NC(=O)[C@H](CO)NC(=O)[C@H](Cc2ccccc2)NC(=O)CSC[C@@H](C(=O)NCC(N)=O)NC(=O)[C@H](CC(N)=O)NC(=O)[C@H](CCCNC(=N)N)NC(=O)[C@H](C)NC(=O)[C@H](Cc2ccc(-c3ccccc3)cc2)NC(=O)[C@H](CC(N)=O)NC(=O)[C@@H]2CCCN2C1=O | E3 ubiquitin-protein ligase Mdm2 (MDM2, Homo sapiens, UniProt Q00987) | ligand displacement, TR-FRET |  |  | pKi | < 5.09 |
